# In the library only some 3.8% were active in any assay of this set; here they are far more common.
# SIRT5 inh = sirtuin-5 (human) deacylase inhibition | Q9NXA8 | Purified SirT5, succinyl-peptide AMC, trypsin-coupled fluorescence | inhibition, % at 15 µM | 1.1% of 330,000 active | AID 652115; in the data active = inhibition above about 15%; inconclusive = no clear call, values can overlap the other calls
# Target sequence (Q9NXA8 whole entry, looked up): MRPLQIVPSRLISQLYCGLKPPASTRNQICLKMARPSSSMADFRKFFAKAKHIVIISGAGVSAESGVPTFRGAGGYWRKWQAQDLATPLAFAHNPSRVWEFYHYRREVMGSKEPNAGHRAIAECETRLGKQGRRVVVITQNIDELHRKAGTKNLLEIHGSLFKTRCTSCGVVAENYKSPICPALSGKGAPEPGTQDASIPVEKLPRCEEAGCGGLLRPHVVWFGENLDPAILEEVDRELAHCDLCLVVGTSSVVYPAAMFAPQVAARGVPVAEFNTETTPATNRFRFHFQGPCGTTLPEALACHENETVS
# ARNT TACC3 PPI = ARNT/TACC3 interaction disruption. AlphaScreen His-ARNT PAS-B/GST-TACC3 binding, luminescence; TACC3 fragment carries E629A point mutation. AID 623870. inhibition, % at 9.99 µM. 0.66% of 390,000 active. Q9Y6A5;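 active = mean inhibition of replicates at least 50% and at least half of replicates each reaching 50%; inconclusive = half or more replicates reach 50% but mean below 50%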;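 note: 0% = complete ARNT plus TACC3 wells and 100% = ARNT alone without TACC3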
# FN deposition inh = fibronectin deposition inhibition | AID 743247 | inhibition, % at 12.6 µM | AH1F fibroblasts, Alexa488-fibronectin deposition fluorescence, overnight | 0.086% of 350,000 active;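 active = mean inhibition across replicates of 30% or more, regardless of how many single replicates reach that level; inconclusive = mean under 30% yet at least half of replicates reach 30%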;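 note: positive control wells lacked labelled fibronectin entirely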
#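 Material: AH1F fibroblasts assembling fluorescent fibronectin matrix; amount: 10000 AH1F cells/well; medium: DMEM, 2% serum; reagent: Alexa488-fibronectin, 24 nM final in well; dosing: single compound dose, delivered by pin transfer; incubation: 1 h adhesion, overnight exposure; detection: fluorescence after three HBSS washes, excitation 485 nm, emission 525 nm; measure: fibronectin deposition inhibition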
# FGF22 binding = binders of recombinant human FGF22 by thermal shift | Q9HCT0 | SYPRO orange fluorescence; percent of sucrose octasulfate shift, DMSO zero | activity (Tm shift, normalised), % at 9.99 µM | 1.5% of 340,000 active;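 active = mean Tm shift, scaled 0 neutral to 100 positive control, at about 1.3% or above, every replicate too, limit read from the data; inconclusive = no clear call, values can overlap the other calls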
# Target sequence (Q9HCT0 whole entry, looked up): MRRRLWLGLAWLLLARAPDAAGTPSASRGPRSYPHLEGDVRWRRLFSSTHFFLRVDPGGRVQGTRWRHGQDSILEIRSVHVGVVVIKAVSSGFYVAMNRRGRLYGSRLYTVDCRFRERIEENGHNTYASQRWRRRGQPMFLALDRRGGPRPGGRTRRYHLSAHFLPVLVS
# XiGFP reactiv = activators of X-chromosome reactivation in mouse fibroblasts. XiGFP mouse fibroblasts, % GFP-positive cells imaging, 3 d; cells co-treated with 5-aza-dC sensitizer; scaled so ellipticine positive control = 100%. activation, % at 7.58 µM. 0.055% of 360,000 active;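 active = mean normalized replicate activation at least 10% and every replicate at or above 10%; inconclusive = only one of the two criteria met; inactive = mean below 10% and not all replicates reach 10%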;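 note: 0% = median of on-plate neutral control wells and 100% = ellipticine 6 µM median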
#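 Material: XiGFP fibroblasts, SV40-immortalized; Buffer or medium: DMEM containing 5-aza-dC; Compound dosing: single point; Times: 3 days compound exposure.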
# DENV2 CPE rescue = inhibitors of DENV2 cytopathic effect | DENV2-infected cells, cytopathic effect rescue, plate reader | CPE inhibition, % at 9.99 µM | 1.7% of 350,000 active | AID 651640; in the data active = CPE inhibition above about 20%, passing the limit was not always enough; inconclusive = no clear call, values can overlap the other calls; tested in BHK-21 cells;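 note: 0% = median of neutral control wells and 100% = median of positive control wells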
# * marks the source's active call; other numbers are inactive results; ? = inconclusive; nt = no result given.
SMILES,SIRT5 inh,ARNT TACC3 PPI,FN deposition inh,FGF22 binding,XiGFP reactiv,DENV2 CPE rescue
COc1cccc(NC(=O)N[C@@H]2C=C[C@@H](CC(=O)Nc3ccccc3)O[C@H]2CO)c1,0.6,18.8,-8.1,-0.4,-0.4,-0.1
COc1ccc(S(=O)(=O)N(C)C[C@@H]2OCCCC[C@@H](C)Oc3ccc(NC(=O)Nc4ccc5c(c4)OCO5)cc3C(=O)N([C@@H](C)CO)C[C@@H]2C)cc1,4.4,-7.4,nt,0.2,0.2,-9.1
O=C(CN1CCOCC1)NCC[C@@H]1CC[C@@H](NC(=O)Nc2ccc(F)cc2)[C@@H](CO)O1,9.2,-11.1,nt,0.8,-0.1,23.7*
COc1ccc(S(=O)(=O)Nc2ccc3c(c2)C(=O)N([C@@H](C)CO)C[C@H](C)[C@@H](CN(C)C(=O)Nc2ccc(F)cc2)OCCCC[C@@H](C)O3)cc1,16.1*,-12.9,nt,-0.7,1.0,17.9
c1ccc(Oc2ncnc3ccccc23)cc1,nt,5.1,-0.2,43.1*,0.0,3.8
O=C(CCc1nnc(CCCc2ccccc2)o1)NCCCC1CCCC1,-2.5,13.4,nt,42.9*,0.0,-2.3
Cc1ccc(NC(=O)COC(=O)/C=C/c2ccc(Br)o2)cc1S(=O)(=O)N(C)C,-4.5,-2.6,18.8,43.2*,0.0,-0.9
NNc1ccc(S(=O)(=O)N2CCCCC2)cn1,-3.9,53.8*,3.0,-0.3,-0.3,12.6
COc1cccc(CN2C[C@@H](C)[C@H](OC)CN(C)C(=O)c3ccc(NS(=O)(=O)c4cn(C)cn4)cc3OC[C@H]2C)c1,nt,nt,-4.7,nt,-0.2,nt
COc1ccc(NC(=O)N(C)C[C@H]2Oc3ccc(NC(=O)C4CC4)cc3CC(=O)N([C@H](C)CO)C[C@@H]2C)cc1,3.4,-3.5,nt,0.2,0.6,24.2*
Cc1csc(NC(=O)c2ccc(S(C)(=O)=O)cc2)n1,19.3*,-0.5,nt,0.1,-0.1,-1.5
COc1ccc2cc3cc(C(=O)N4CCCCC4C)oc3nc2c1 (configuration not stated),17.9*,14.5,-0.7,0.1,0.1,-3.8
COCC(=O)Nc1ccc2c(c1)[C@@H]1C[C@H](CC(=O)N(C)C)O[C@@H](CO)[C@@H]1O2,-3.1,-5.8,-10.8,-0.5,0.4,30.5*
Cc1ccc(S(=O)(=O)N(C)C[C@@H]2OCCCC[C@@H](C)Oc3ccc(NC(=O)CCC(F)(F)F)cc3C(=O)N([C@H](C)CO)C[C@@H]2C)cc1,0.2,-11.4,10.6,nt,0.0,-0.9
Nc1ccc(Cc2ccc([N+](=O)[O-])cc2)cc1,nt,6.5,3.7,43.1*,0.2,-10.8
CC(/C=N/N1CCN(c2ccccc2)CC1)=C\c1ccccc1,-2.6,-3.1,nt,0.1,nt,0.6
C[C@H](CO)N1C[C@H](C)[C@@H](CN(C)Cc2ccccc2)Oc2c(NC(=O)Cc3cn(C)c4ccccc34)cccc2C1=O,nt,nt,23.7,nt,0.1,nt
C[C@H](CO)N1C[C@H](C)[C@@H](CN(C)Cc2ccccc2)Oc2cc(Br)ccc2S1(=O)=O,7.5,-3.4,nt,-0.2,-0.2,?
C[C@@H]1CN([C@@H](C)CO)S(=O)(=O)c2ccc(/C=C/c3ccccc3)cc2O[C@@H]1CN(C)C(=O)C1CC1,16.7*,12.1,-5.3,-0.8,0.1,2.5
CCOc1ccc(NC(=O)Cc2ccccc2)c([N+](=O)[O-])c1,nt,2.7,-2.2,nt,-0.1,nt
CC(/C=N/Nc1nc(C)cc(=O)[nH]1)=C\c1ccccc1,-1.0,nt,-3.8,43.1*,0.1,-9.7
CCC(=O)N1CCCCN2[C@H](C1)[C@H](c1ccc(C#Cc3cccnc3)cc1)[C@@H]2CO,1.8,-5.9,nt,0.3,0.2,28.0*
COCC#Cc1ccc([C@H]2[C@H](CO)N3CCCCN(S(=O)(=O)c4ccc(OC)cc4)C[C@@H]23)cc1,1.2,-6.3,nt,-0.1,0.2,62.1*
C[C@H](CO)N1C[C@H](C)[C@@H](CN(C)Cc2ccc3c(c2)OCO3)Oc2ccc(NS(=O)(=O)c3ccccc3)cc2CC1=O,1.3,3.7,1.2,0.0,0.1,-8.6
COc1ccc(CN(C)C[C@H]2OCCCC[C@H](C)Oc3ccc(NC(=O)CCC(F)(F)F)cc3C(=O)N([C@H](C)CO)C[C@@H]2C)cc1,-0.8,5.1,nt,-0.1,-0.1,28.8*
SMILES,SIRT5 inh,ARNT TACC3 PPI,FN deposition inh,FGF22 binding,XiGFP reactiv,DENV2 CPE rescue
Cc1c(Cl)cccc1NC(=O)CC1Oc2ccccc2NC1=O (configuration not stated),-3.7,-6.1,-8.7,0.2,0.0,34.6*
O=C(COC(=O)/C=C/c1ccc([N+](=O)[O-])cc1)NCc1ccco1,-11.2,0.6,-1.8,0.0,-0.1,-0.6
O=C(/C=C/c1ccccc1[N+](=O)[O-])N1CCCCC1,0.4,nt,0.2,43.1*,0.3,-0.5
Cc1ccc(/C=C/C(=O)O)cc1S(=O)(=O)N1CCc2ccccc2C1,0.8,-12.4,-7.5,43.3*,0.0,3.7
COc1ccccc1N1CCN(C(=O)CCC(=O)O)CC1,1.5,nt,-1.0,43.0*,1.5,7.0
O=C(NNC(=S)NC(=O)c1cccs1)c1cccnc1,17.3*,22.4,2.1,0.3,0.0,19.5
C[C@H]1CN([C@@H](C)CO)C(=O)Cc2cc(NC(=O)CCCCCC(=O)Nc3ccccc3N)ccc2O[C@@H]1CN(C)Cc1ccc(C(F)(F)F)cc1,nt,-14.7,-8.4,-0.6,-0.5,-4.6
C[C@@H]1CN([C@H](C)CO)C(=O)c2cc(C3=CCCC3)cnc2O[C@H]1CN(C)C(=O)C1CCOCC1,1.1,0.0,nt,0.0,-0.5,37.6*
O=C(C[C@H]1CC[C@H](NC(=O)c2cccnc2)[C@H](CO)O1)NCc1ccc(Cl)c(Cl)c1,-0.7,5.1,-9.5,0.8,0.6,6.4
CO[C@H]1CN(C)C(=O)c2cc(NC(=O)c3cc(C)on3)ccc2OC[C@@H](C)NC[C@H]1C,-6.4,-7.5,4.7,0.0,0.1,-0.9
CCC(=O)Nc1ccc2c(c1)C(=O)N(C)C[C@H](OC)[C@@H](C)CN(C(C)=O)[C@@H](C)CO2,-3.2,-9.3,-10.2,-0.2,0.0,54.3*
O=C(c1ccccn1)N1CCN(S(=O)(=O)c2ccccc2)CC1,9.7,-4.8,-4.8,43.2*,0.0,-6.6
O=C(NCC[C@H]1CC[C@@H](NC(=O)C2CCCCC2)[C@H](CO)O1)c1cc(Cl)cc(Cl)c1,-3.5,nt,3.7,0.6,-0.6,-3.3
CO[C@H]1CN(C)C(=O)c2cc(NC(=O)C3CC3)ccc2OC[C@@H](C)N(C(=O)NC(C)C)C[C@H]1C,-4.9,7.1,-19.3,-0.3,-0.3,2.1
C[C@@H]1CCCCO[C@H](CN(C)S(=O)(=O)c2cccs2)[C@H](C)CN([C@@H](C)CO)C(=O)c2cc(NC(=O)CCC(F)(F)F)ccc2O1,2.9,-18.0,nt,-0.3,0.0,11.4
CCN(CC)c1ccc(/C=N/NC(=O)c2cccc(S(=O)(=O)N3CCOCC3)c2)c(O)c1,0.3,-3.2,10.8,43.4*,-0.1,-1.9
C[C@@H](NC(=O)[C@H]1[C@H](CO)[C@H]2Cn3c(cccc3=O)[C@H]2N1Cc1ccncc1)c1ccccc1,-1.9,-14.5,nt,0.0,0.3,-3.6
